Values after ≈ are worked out from the molar mass of the structure shown.
Legend:
Assay type in all cases: functional
Aspergillus niger [1] = assay: Antifungal activity against Aspergillus niger at 20 ug after 48 hrs by cup diffusion method; settings: read-out: IZ
Summary of the method: (§1)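 Cup diffusion on 9 cm plates seeded with 1 × 10⁶ cfu of fungi, with spores adjusted to at least 1 × 10⁶ cfu/ml in potato dextrose broth. Compound in DMF was placed in 5 mm agar cups and left 1 h to diffuse. Plates were incubated at 28 °C for 48 h and the inhibition zone read in mm. DMF was the negative control.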

Aspergillus flavus [2] = assay: Antifungal activity against Aspergillus flavus at 20 ug after 48 hrs by cup diffusion method; settings: read-out: IZ; summary of the method: as §1
Fusarium verticillioides [3] = assay: Antifungal activity against Fusarium moniliforme at 20 ug after 48 hrs by cup diffusion method; settings: read-out: IZ; summary of the method: as §1
Fusarium oxysporum [4] = assay: Antifungal activity against Fusarium oxysporum at 20 ug after 48 hrs by cup diffusion method; settings: read-out: IZ; summary of the method: as §1
Escherichia coli [5] = assay: Antibacterial activity against Escherichia coli MTCC 443 after 24 hrs by cup diffusion method; settings: MTCC 443, 24 h
Fusarium oxysporum [6] = assay: Antifungal activity against Fusarium oxysporum after 48 hrs by cup diffusion method
Staphylococcus aureus [7] = assay: Antibacterial activity against Staphylococcus aureus MTCC 737 after 24 hrs by cup diffusion method; settings: MTCC 737, 24 h
Klebsiella pneumoniae [8] = assay: Antibacterial activity against Klebsiella pneumoniae […] at 20 ug after 24 hrs by cup diffusion method; settings: read-out: IZ
Summary of the method: (§2)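 Agar cup diffusion. Plates of sterile medium in 9 cm dishes were seeded with 1 × 10⁵ cfu of bacteria, with the suspension adjusted to at least 1 × 10⁵ cfu/ml in nutrient broth. Compound in DMF was placed in 5 mm cups and pre-diffused for 1 h. Plates were incubated at 37 °C for 24 h and the inhibition zone measured in mm. DMF served as negative control.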

Pseudomonas aeruginosa [9] = assay: Antibacterial activity against Pseudomonas aeruginosa MTCC 1688 after 24 hrs by cup diffusion method; settings: MTCC 1688, 24 h
Fusarium verticillioides [10] = assay: Antifungal activity against Fusarium moniliforme after 48 hrs by cup diffusion method
Pseudomonas aeruginosa [11] = assay: Antibacterial activity against Pseudomonas aeruginosa MTCC 1688 at 20 ug after 24 hrs by cup diffusion method; settings: MTCC 1688, 24 h, read-out: IZ; summary of the method: as §2
Aspergillus niger [12] = assay: Antifungal activity against Aspergillus niger after 48 hrs by cup diffusion method
Klebsiella pneumoniae [13] = assay: Antibacterial activity against Klebsiella pneumoniae […] after 24 hrs by cup diffusion method
Escherichia coli [14] = assay: Antibacterial activity against Escherichia coli MTCC 443 at 20 ug after 24 hrs by cup diffusion method; settings: MTCC 443, 24 h, read-out: IZ; summary of the method: as §2
Staphylococcus aureus [15] = assay: Antibacterial activity against Staphylococcus aureus MTCC 737 at 20 ug after 24 hrs by cup diffusion method; settings: MTCC 737, 24 h, read-out: IZ; summary of the method: as §2
Aspergillus flavus [16] = assay: Antifungal activity against Aspergillus flavus after 48 hrs by cup diffusion method

| MIC (Escherichia coli [5]) | MIC (Fusarium oxysporum [6]) | MIC (Staphylococcus aureus [7]) | MIC (Pseudomonas aeruginosa [9]) | MIC (Fusarium verticillioides [10]) | MIC (Aspergillus niger [12]) | MIC (Klebsiella pneumoniae [13]) | MIC (Aspergillus flavus [16]) | Structure (SMILES) | zone of inhibition at 20 µg/disc (Aspergillus niger [1]) | zone of inhibition at 20 µg/disc (Aspergillus flavus [2]) | zone of inhibition at 20 µg/disc (Fusarium verticillioides [3]) | zone of inhibition at 20 µg/disc (Fusarium oxysporum [4]) | zone of inhibition at 20 µg/disc (Klebsiella pneumoniae [8]) | zone of inhibition at 20 µg/disc (Pseudomonas aeruginosa [11]) | zone of inhibition at 20 µg/disc (Escherichia coli [14]) | zone of inhibition at 20 µg/disc (Staphylococcus aureus [15]) |
| --- | --- | --- | --- | --- | --- | --- | --- | --- | --- | --- | --- | --- | --- | --- | --- | --- |
| 30 mg/L (≈ 102 µM) | 35 mg/L (≈ 119 µM) | 15 mg/L (≈ 51.1 µM) | 15 mg/L (≈ 51.1 µM) | 30 mg/L (≈ 102 µM) | 35 mg/L (≈ 119 µM) | 20 mg/L (≈ 68.2 µM) | 35 mg/L (≈ 119 µM) | CCOC(=O)C1CCC(c2ccc(OC)c(OC)c2)=NO1 (centres undefined) | 8 mm | 9.66 mm | 11.7 mm | 16.7 mm | 20.7 mm | 25.7 mm | 14.7 mm | 16.5 mm |
| 25 mg/L (≈ 114 µM) | 25 mg/L (≈ 114 µM) | 15 mg/L (≈ 68.4 µM) | 25 mg/L (≈ 114 µM) | 35 mg/L (≈ 160 µM) | 30 mg/L (≈ 137 µM) | 20 mg/L (≈ 91.2 µM) | 35 mg/L (≈ 160 µM) | Cc1ccc(C2=NOC(CO)CC2)cc1C (centres undefined) | 10.7 mm | 8.66 mm | 14.7 mm | 19.8 mm | 17.7 mm | 12.8 mm | 13.7 mm | 14.8 mm |
| 25 mg/L (≈ 117 µM) | 15 mg/L (≈ 70 µM) | 10 mg/L (≈ 46.7 µM) | 15 mg/L (≈ 70 µM) | 15 mg/L (≈ 70 µM) | 20 mg/L (≈ 93.3 µM) | 15 mg/L (≈ 70 µM) | 20 mg/L (≈ 93.3 µM) | Cc1ccc(C2=NOC(C#N)CC2)cc1C (centres undefined) | 11.7 mm | 12.2 mm | 15.7 mm | 21.5 mm | 19.8 mm | 15.2 mm | 15.5 mm | 21.5 mm |
| 35 mg/L (≈ 139 µM) | 30 mg/L (≈ 119 µM) | 20 mg/L (≈ 79.6 µM) | 20 mg/L (≈ 79.6 µM) | 35 mg/L (≈ 139 µM) | 40 mg/L (≈ 159 µM) | 25 mg/L (≈ 99.5 µM) | 40 mg/L (≈ 159 µM) | COc1ccc(C2=NOC(CO)CC2)cc1OC (centres undefined) | 7.83 mm | 8.5 mm | 10.8 mm | 16.5 mm | 14.5 mm | 10.5 mm | 8.5 mm | 7.66 mm |
| 20 mg/L (≈ 74.1 µM) | 10 mg/L (≈ 37.1 µM) | 10 mg/L (≈ 37.1 µM) | 15 mg/L (≈ 55.6 µM) | 15 mg/L (≈ 55.6 µM) | 20 mg/L (≈ 74.1 µM) | 10 mg/L (≈ 37.1 µM) | 15 mg/L (≈ 55.6 µM) | COc1ccc(C2=NOC(CCl)CC2)cc1OC (centres undefined) | 18.7 mm | 20.8 mm | 26.5 mm | 28.7 mm | 17 mm | 9.83 mm | 13.8 mm | 17.8 mm |
| 25 mg/L (≈ 116 µM) | 30 mg/L (≈ 139 µM) | 10 mg/L (≈ 46.2 µM) | 15 mg/L (≈ 69.4 µM) | 35 mg/L (≈ 162 µM) | 40 mg/L (≈ 185 µM) | 15 mg/L (≈ 69.4 µM) | 35 mg/L (≈ 162 µM) | COc1ccc(C2=NOC(C#N)CC2)cc1 (centres undefined) | 9.5 mm | 8.5 mm | 13.4 mm | 18.5 mm | 6.66 mm | 12.2 mm | 10.2 mm | 9.5 mm |
| 25 mg/L (≈ 74.5 µM) | 15 mg/L (≈ 44.7 µM) | 10 mg/L (≈ 29.8 µM) | 15 mg/L (≈ 44.7 µM) | 20 mg/L (≈ 59.6 µM) | 20 mg/L (≈ 59.6 µM) | 15 mg/L (≈ 44.7 µM) | 15 mg/L (≈ 44.7 µM) | c1cc2c(cc1CC1CCC(c3ccc4c(c3)CCC4)=NO1)OCO2 (centres undefined) | 18.7 mm | 20.7 mm | 21.5 mm | 26.7 mm | 16.5 mm | 21.5 mm | 11.5 mm | 15.7 mm |
| 25 mg/L (≈ 102 µM) | 30 mg/L (≈ 122 µM) | 15 mg/L (≈ 60.9 µM) | 10 mg/L (≈ 40.6 µM) | 30 mg/L (≈ 122 µM) | 35 mg/L (≈ 142 µM) | 15 mg/L (≈ 60.9 µM) | 35 mg/L (≈ 142 µM) | COc1ccc(C2=NOC(C#N)CC2)cc1OC (centres undefined) | 11.5 mm | 10.5 mm | 12.8 mm | 15.5 mm | 7.75 mm | 24.5 mm | 10.5 mm | 15.5 mm |
| 35 mg/L (≈ 151 µM) | 25 mg/L (≈ 108 µM) | 20 mg/L (≈ 86.5 µM) | 20 mg/L (≈ 86.5 µM) | 35 mg/L (≈ 151 µM) | 30 mg/L (≈ 130 µM) | 25 mg/L (≈ 108 µM) | 30 mg/L (≈ 130 µM) | OCC1CCC(c2ccc3c(c2)CCC3)=NO1 (centres undefined) | 7.66 mm | 9.83 mm | 13.7 mm | 18.8 mm | 17.7 mm | 13.7 mm | 10.5 mm | 10.7 mm |
